Legend:
Format in all cases: functional
[1] = system: A549; assay: Antineoplastic cytotoxicity against human A549 cells after 72 hrs by SRB method; conditions: A549, 72 h
In short: (§1)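 Cells seeded at 5 × 10^3 per well in RPMI and left to attach for 18 h in drug-free medium. Compounds were then added in DMSO/H2O (3:7) and exposed for 72 h. Cells were fixed with cold 50% TCA for 60 min at 4 °C and stained with 0.4% SRB in 1% acetic acid for 10 min at rt. Bound dye was solubilised in Tris and read at 490 nm. GI50 from 100×[(T−T0)/(C−T0)]=50.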

[2] = system: HT-29; assay: Antineoplastic cytotoxicity against human HT29 cells after 72 hrs by SRB method; conditions: HT-29, 72 h; in short: as §1
[3] = Antineoplastic cytotoxicity against human MEL28 cells after 72 hrs by SRB method; conditions: SK-MEL-28, 72 h; in short: as §1

Structure (SMILES) | GI50 [1] | GI50 [2] | GI50 [3]
C=C1CC[C@@H]2[C@](C)(CCC[C@]2(C)C(=O)OCc2ccccc2)[C@H]1CCc1ccc2c(OCc3ccccc3)ccc(OCc3ccccc3)c2c1 | 6.5 µM | 4.4 µM | –
C=C1CC[C@@H]2[C@](C)(CCC[C@]2(C)C(=O)OC)[C@H]1CCc1ccc2c(OC)ccc(OC)c2c1 | > 6.7 µM | > 6.7 µM | > 6.7 µM
COC(=O)[C@@]1(C)CCC[C@]2(C)C(CCc3ccc4c(OCc5ccccc5)ccc(OCc5ccccc5)c4c3)=C(C)CC[C@@H]12 | 15.2 µM | > 16.6 µM | –
C=C1C(=O)C[C@@H]2[C@](C)(CCC[C@]2(C)C(=O)OC)[C@H]1CCc1ccc2c(OCc3ccccc3)ccc(OCc3ccccc3)c2c1 | 14.8 µM | 8.1 µM | –
C=C1[C@H](O)C[C@@H]2[C@](C)(CCC[C@]2(C)C(=O)OC)[C@H]1CCc1ccc2c(OC(C)=O)ccc(OC(C)=O)c2c1 | 1.6 µM | 1 µM | –
COC(=O)[C@@]1(C)CCC[C@]2(C)C(CCc3ccc4c(OC(C)=O)ccc(OC(C)=O)c4c3)=C(C)CC[C@@H]12 | 0.24 µM | 0.24 µM | –
C=C1CC[C@@H]2[C@](C)(CCC[C@]2(C)C(=O)OC)[C@H]1CCc1ccc2c(OCc3ccccc3)ccc(OCc3ccccc3)c2c1 | > 5 µM | > 5 µM | > 5 µM
C=C1[C@H](O)C[C@@H]2[C@](C)(CCC[C@]2(C)C(=O)OC)[C@H]1CCc1ccc2c(OC)ccc(OC)c2c1 | > 6.4 µM | > 6.4 µM | > 6.4 µM
C=C1CC[C@@H]2[C@](C)(CCC[C@]2(C)C(=O)O)[C@H]1CCc1ccc2c(OC(C)=O)ccc(OC(C)=O)c2c1 | 0.24 µM | 0.24 µM | 0.24 µM
C=C1CC[C@@H]2[C@](C)(CCC[C@]2(C)C(=O)OC)[C@H]1CCc1ccc2c(c1)C(=O)C=CC2=O | 0.2 µM | 0.2 µM | 0.2 µM
C=C1CC[C@@H]2[C@](C)(CCC[C@]2(C)C(=O)O)[C@H]1CCC1=CCc2c(OC(C)=O)ccc(OC(C)=O)c2C1 | 2.5 µM | 10.1 µM | 5 µM
COC(=O)[C@@]1(C)CCC[C@]2(C)C(CCc3ccc4c(OC(C)=O)ccc(OC(C)=O)c4c3)=C(C)[C@@H](O)C[C@@H]12 | 4.8 µM | 4.8 µM | –
C=C1C(=O)C[C@@H]2[C@](C)(CCC[C@]2(C)C(=O)OC)[C@H]1CCc1ccc2c(OC(C)=O)ccc(OC(C)=O)c2c1 | 2.3 µM | 4.4 µM | –
C=C1CC[C@@H]2[C@](C)(CCC[C@]2(C)C(=O)OC)[C@H]1CCC1=CCc2c(OC(C)=O)ccc(OC(C)=O)c2C1 | 0.51 µM | 1.38 µM | 0.68 µM
C=C1CC[C@@H]2[C@](C)(CCC[C@]2(C)C(=O)O)[C@H]1CCc1ccc2c(c1)C(=O)C=CC2=O | > 7.4 µM | 5.7 µM | 5.7 µM
C=C1CC[C@@H]2[C@](C)(CCC[C@]2(C)C(=O)OC)[C@]1(O)CCc1ccc2c(OC)ccc(OC)c2c1 | > 21.5 µM | > 21.5 µM | –
C=C1CC[C@H]2[C@@](C)(CCC[C@@]2(C)C(=O)OC)[C@@H]1CCc1ccc2c(c1)C(=O)c1cc(CC[C@H]3C(=C)CC[C@@H]4[C@]3(C)CCC[C@]4(C)C(=O)OC)ccc1C2=O | > 4.1 µM | > 4.1 µM | > 4.1 µM
C=C1CC[C@@H]2[C@](C)(CCC[C@]2(C)C(=O)OC)[C@H]1/C=C/c1ccc2c(OC)ccc(OC)c2c1 | > 22.3 µM | > 22.3 µM | –
C=C1[C@H](O)C[C@@H]2[C@](C)(CCC[C@]2(C)C(=O)OC)[C@H]1CCc1ccc2c(OCc3ccccc3)ccc(OCc3ccccc3)c2c1 | > 4.9 µM | > 4.9 µM | > 4.9 µM
C=C1C(=O)C[C@@H]2[C@](C)(CCC[C@]2(C)C(=O)OC)[C@H]1CCc1ccc2c(OC)ccc(OC)c2c1 | 3.7 µM | 3.2 µM | –
C=C1CC[C@@H]2[C@](C)(CCC[C@]2(C)C(=O)OC)[C@H]1CCc1ccc2c(OC(C)=O)ccc(OC(C)=O)c2c1 | 0.12 µM | 0.5 µM | 0.12 µM
COC(=O)[C@@]1(C)CCC[C@]2(C)C(CCc3ccc4c(OC)ccc(OC)c4c3)=C(C)CC[C@@H]12 | > 6.7 µM | > 6.7 µM | > 6.7 µM
C=C1CC[C@@H]2[C@](C)(CCC[C@]2(C)C(=O)OC)[C@]1(O)CCc1ccc2c(OCc3ccccc3)ccc(OCc3ccccc3)c2c1 | 12.4 µM | 12.4 µM | 9 µM
COC(=O)[C@@]1(C)CCC[C@]2(C)C(CCc3ccc4c(OC)ccc(OC)c4c3)=C(OOC(C)(C)C)CC[C@@H]12 | > 18.6 µM | > 18.6 µM | > 18.6 µM
COC(=O)[C@@]1(C)CCC[C@]2(C)C(CCc3ccc4c(OC(C)=O)ccc(OC(C)=O)c4c3)=C(C)C(=O)C[C@@H]12 | 0.19 µM | 0.19 µM | –

From ChEMBL document CHEMBL1149632, “New cytotoxic diterpenylnaphthohydroquinone derivatives obtained from a natural diterpenoid” (2007)
